Assay results: ChEMBL document CHEMBL3352049, “Taxanes with high potency inducing tubulin assembly overcome tumoural cell resistances” (Bioorg Med Chem, 2014)
Active and inactive are the calls of the source. No cut-off for these calls is given here.

Experiments:
[1] = Cytotoxicity against human A2780AD cells by MTT assay; format: functional, cell-based; conditions: A2780 ADR
[2] = Resistance ratio of IC50 for human A2780AD cells to IC50 for human A2780 cells; format: functional, A2780 ADR
HeLa [3] = test: Cytotoxicity against human HeLa cells by MTT assay; format: functional, cell-based
How it was run: (§1)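 MTT assay run as a modified version of an earlier method. IC50 in nM is the mean ± SEM of three independent assays. Relative resistance is the IC50 in the resistant line (1A9 tubulin mutants, or βIII-transfected HeLa) divided by the IC50 in the parental line (1A9 or HeLa).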

HeLa [4] = test: Cytotoxicity against human HeLa cells transfected with wild-type tubulin beta3 by MTT assay; format: functional, cell-based; how it was run: as §1
HeLa [5] = test: Resistance ratio of IC50 for human HeLa cells transfected with wild-type tubulin beta3 to IC50 for human HeLa cells; format: functional
How it was run: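 Relative resistance is the IC50 in HeLa cells transfected with wild-type βIII-tubulin divided by the IC50 in parental HeLa cells. Each IC50 (nM) is the mean ± SEM of three independent assays.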

1A9 [6] = test: Cytotoxicity against human 1A9 cells by MTT assay; format: functional, cell-based; how it was run: as §1
[7] = Cytotoxicity against human 1A9PTX10 cells by MTT assay; format: functional, cell-based; conditions: 1A9/ptx-10; how it was run: as §1
1A9 [8] = test: Resistance ratio of IC50 for human 1A9PTX10 cells to IC50 for human 1A9 cells; format: functional
How it was run: (§2)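 Relative resistance is the IC50 in the 1A9 tubulin-mutant line divided by the IC50 in parental 1A9 ovarian carcinoma cells. Each IC50 (nM) is the mean ± SEM of three independent assays.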

[9] = Cytotoxicity against human 1A9PTX22 cells by MTT assay; format: functional, cell-based; conditions: 1A9/ptx-22; how it was run: as §1
1A9 [10] = test: Resistance ratio of IC50 for human 1A9PTX22 cells to IC50 for human 1A9 cells; format: functional; how it was run: as §2
[11] = Cytotoxicity against human 1A9/A8 cells by MTT assay; format: functional, cell-based; how it was run: as §1
1A9 [12] = test: Resistance ratio of IC50 for human 1A9/A8 cells to IC50 for human 1A9 cells; format: functional
A549 [13] = test: Effect on microtubule cytoskeleton in human A549 cells assessed as induction of micronuleated cells with short microtubules in cytoplasm at 60 to 120 nM after 24 hrs by immunofluorescence assay; format: cell-based
How it was run: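 A549 cells were grown overnight on coverslips, then given DMSO vehicle or ligand (60 or 120 nM) for 24 h. Cells were permeabilized with Triton X-100 and fixed in 3.7% formaldehyde. Microtubules were stained with DM1A α-tubulin antibody and DNA with Hoechst 33342. Preparations were viewed by epifluorescence microscopy.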

Tubulin (Bos taurus) = Tubulin (Bos taurus) (UniProt Q6B856+Q862L2+Q862F3); test: Induction of calf brain tubulin polymerization assessed as tubulin concentration required to form microtubules by electron microscopy
How it was run: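 Critical tubulin concentration found by centrifugation and quantification of the polymer formed. Polymers adsorbed onto formvar/carbon-coated copper grids, stained with 1% uranyl acetate, and viewed by electron microscopy at 100 kV.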

microtubule (Bos taurus) [14] = test: Binding affinity to microtubule (Bos taurus) after 30 mins at 26 degC by flutax-2 displacement method
microtubule (Bos taurus) [15] = test: Binding affinity to microtubule (Bos taurus) after 30 mins at 30 degC by flutax-2 displacement method
microtubule (Bos taurus) [16] = test: Binding affinity to microtubule (Bos taurus) after 30 mins at 35 degC by flutax-2 displacement method
microtubule (Bos taurus) [17] = test: Binding affinity to microtubule (Bos taurus) after 30 mins at 40 degC by flutax-2 displacement method
A2780 [18] = test: Cytotoxicity against human A2780 cells by MTT assay; format: functional, cell-based
MCF7 = test: Cytotoxicity against human MCF7 cells by MTT assay; format: functional, cell-based
[19] = Cytotoxicity against human MCF7/R cells by MTT assay; format: functional, cell-based; conditions: MCF7R
A2780 [20] = test: Cell cycle arrest at G2/M phase in human A2780 cells at 30 nM after 20 hrs by flow cytometry; format: functional, cell-based
A2780 [21] = test: Cell cycle arrest at G2/M phase in human A2780 cells at 60 nM after 20 hrs by flow cytometry; format: functional, cell-based
[22] = Cell cycle arrest at G2/M phase in human A2780AD cells at 30 nM after 20 hrs by flow cytometry; format: functional, cell-based; conditions: A2780 ADR
[23] = Cell cycle arrest at G2/M phase in human A2780AD cells at 60 nM after 20 hrs by flow cytometry; format: functional, cell-based; conditions: A2780 ADR
A549 [24] = test: Cell cycle arrest at G2/M phase in human A549 cells at 30 nM after 20 hrs by flow cytometry; format: functional, cell-based
A549 [25] = test: Cell cycle arrest at G2/M phase in human A549 cells at 60 nM after 20 hrs by flow cytometry; format: functional, cell-based
microtubule (Bos taurus) [26] = test: Binding affinity to microtubule (Bos taurus) after 30 mins at 27 degC by flutax-2 displacement method
microtubule (Bos taurus) [27] = test: Binding affinity to microtubule (Bos taurus) after 30 mins at 32 degC by flutax-2 displacement method
microtubule (Bos taurus) [28] = test: Binding affinity to microtubule (Bos taurus) after 30 mins at 37 degC by flutax-2 displacement method
microtubule (Bos taurus) [29] = test: Binding affinity to microtubule (Bos taurus) after 30 mins at 42 degC by flutax-2 displacement method
A549 [30] = test: Effect on microtubule cytoskeleton in human A549 cells assessed as induction of MS bundles of microtubules near membrane and nucleus at 50 to 500 nM after 24 hrs by immunofluorescence assay; format: cell-based
How it was run: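 A549 cells grown overnight on 12 mm round coverslips, then exposed 24 h to DMSO vehicle or ligand at serial concentrations. Permeabilized with Triton X100, fixed in 3.7% formaldehyde. Microtubules stained with DM1A anti-α-tubulin monoclonal, DNA with Hoechst 33342. Viewed by epifluorescence microscopy and imaged with a cooled CCD camera.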

microtubule (Bos taurus) [31] = test: Binding affinity to paclitaxel site of microtubule (Bos taurus) after 30 mins at 26 degC by epothilone B displacement method
microtubule (Bos taurus) [32] = test: Binding affinity to paclitaxel site of microtubule (Bos taurus) after 30 mins at 30 degC by epothilone B displacement method
microtubule (Bos taurus) [33] = test: Binding affinity to paclitaxel site of microtubule (Bos taurus) after 30 mins at 35 degC by epothilone B displacement method
microtubule (Bos taurus) [34] = test: Binding affinity to paclitaxel site of microtubule (Bos taurus) after 30 mins at 40 degC by epothilone B displacement method

Row | Activity (Tubulin (Bos taurus)) [µM] | Kb (microtubule (Bos taurus) [14]) [×10⁷ /M] | Kb (microtubule (Bos taurus) [15]) [×10⁷ /M] | Kb (microtubule (Bos taurus) [16]) [×10⁷ /M] | Kb (microtubule (Bos taurus) [17]) [×10⁷ /M] | SMILES | IC50 [1] [nM] | Ratio IC50 [2] | IC50 (HeLa [3]) [nM] | IC50 (HeLa [4]) [nM] | Ratio IC50 (HeLa [5]) | IC50 (1A9 [6]) [nM] | IC50 [7] [nM] | Ratio IC50 (1A9 [8]) | IC50 [9] [nM] | Ratio IC50 (1A9 [10]) | IC50 [11] [nM] | Ratio IC50 (1A9 [12]) | Activity (A549 [13]) | IC50 (A2780 [18]) [nM] | IC50 [19] [nM] | also measured
1 | 3.6 | 612 | 748 | 628 | 355 | CCC(=O)O[C@H]1C(=O)[C@@]2(C)[C@H]([C@H](OC(=O)c3cccc(N=[N+]=[N-])c3)[C@]3(O)C[C@H](OC(=O)[C@H](O)[C@@H](NC(=O)OC(C)(C)C)c4ccccc4)C(C)=C1C3(C)C)[C@]1(OC(C)=O)CO[C@@H]1C[C@@H]2O | 9.1 | 1.3 | 9.2 | 16 | 1.7 | 3.1 | 2.4 | 0.4 | 12 | – | 3.8 | 1.2 | Active | 7 | 153 | IC50 (MCF7): 1.9 nM
2 | 1.6 | 3 | 2.7 | 2.4 | 2.7 | CC(=O)O[C@H]1C(=O)[C@@]2(C)[C@H]([C@H](OC(=O)c3ccccc3)[C@]3(O)C[C@H](OC(=O)[C@H](O)[C@H](CC(C)C)NC(=O)OC(C)(C)C)C(C)=C1C3(C)C)[C@]1(OC(C)=O)CO[C@@H]1C[C@@H]2O | 29.1 | 7.9 | 4.4 | 11.2 | 2.5 | 2.4 | 1.75 | 0.7 | 4.95 | 2 | 11.5 | 4.7 | Active | 3.7 | 2.8 | IC50 (MCF7): 0.35 nM; Activity (A2780 [20]): Active; Activity (A2780 [21]): Active; Activity [22]: Active; Activity [23]: Active; Activity (A549 [24]): Active; Activity (A549 [25]): Active; Kb (microtubule (Bos taurus) [26]): 2.8 ×10⁷ /M; Kb (microtubule (Bos taurus) [27]): 2.7 ×10⁷ /M; Kb (microtubule (Bos taurus) [28]): 2.3 ×10⁷ /M; Kb (microtubule (Bos taurus) [29]): 2.5 ×10⁷ /M
3 | 2.4 | – | – | – | – | CC(=O)O[C@@]12CO[C@@H]1C[C@H](O)[C@@]1(C)C(=O)[C@H](O)C3=C(C)[C@@H](OC(=O)[C@H](O)[C@@H](NC(=O)OC(C)(C)C)c4ccccc4)C[C@@](O)([C@@H](OC(=O)c4ccccc4)[C@H]21)C3(C)C [DOCETAXEL] | 290 | – | – | – | – | – | – | – | – | – | – | – | – | – | – | –

More lines, now with the values behind:

Row | SMILES | Activity (Tubulin (Bos taurus)) [µM] | Kb (microtubule (Bos taurus) [14]) [×10⁷ /M] | Kb (microtubule (Bos taurus) [15]) [×10⁷ /M] | Kb (microtubule (Bos taurus) [16]) [×10⁷ /M] | Kb (microtubule (Bos taurus) [17]) [×10⁷ /M] | IC50 [1] [nM] | Ratio IC50 [2] | IC50 (HeLa [3]) [nM] | IC50 (HeLa [4]) [nM] | Ratio IC50 (HeLa [5]) | IC50 (1A9 [6]) [nM] | IC50 [7] [nM] | Ratio IC50 (1A9 [8]) | IC50 [9] [nM] | Ratio IC50 (1A9 [10]) | IC50 [11] [nM] | Ratio IC50 (1A9 [12]) | Activity (A549 [13]) | IC50 (A2780 [18]) [nM] | IC50 [19] [nM] | also measured
4 | C/C=C(\C)C(=O)N[C@@H](c1ccccc1)[C@@H](O)C(=O)O[C@H]1C[C@@]2(O)[C@@H](OC(=O)c3cccc(N=[N+]=[N-])c3)[C@@H]3[C@]4(OC(C)=O)CO[C@@H]4C[C@H](OC(=O)CC)[C@@]3(C)C(=O)[C@H](O)C(=C1C)C2(C)C | 2.9 | 124 | 85 | 87 | 52 | 14 | 5.2 | 3.2 | 10.2 | 3.2 | 2.3 | 11.6 | 5 | 1.9 | 0.83 | 2 | 0.9 | Active | – | – | –
5 | CC(=O)O[C@@]12CO[C@@H]1C[C@H](O)[C@@]1(C)C(=O)[C@H](OC(=O)C3CC3)C3=C(C)[C@@H](OC(=O)[C@H](O)[C@H](C=C(C)C)NC(=O)OC(C)(C)C)C[C@@](O)([C@@H](OC(=O)c4ccccc4)[C@H]21)C3(C)C | 0.9 | 12 | 10 | 8 | 7 | 10.9 | 2.1 | 2.1 | 11.2 | 5.3 | 5 | 10.8 | 2.2 | 7.9 | 1.6 | 12.2 | 2.4 | Active | 5.2 | 2.1 | Activity (A2780 [20]): Active; Activity (A2780 [21]): Active; Activity [22]: Active; Activity [23]: Active; Activity (A549 [24]): Active; Activity (A549 [25]): Active; Kb (microtubule (Bos taurus) [26]): 11 ×10⁷ /M; Kb (microtubule (Bos taurus) [27]): 9 ×10⁷ /M; Kb (microtubule (Bos taurus) [28]): 7 ×10⁷ /M; Kb (microtubule (Bos taurus) [29]): 6 ×10⁷ /M
6 | CC(=O)O[C@H]1C(=O)[C@@]2(C)[C@H]([C@H](OC(=O)c3ccccc3)[C@]3(O)C[C@H](OC(=O)[C@H](O)[C@@H](NC(=O)c4ccccc4)c4ccccc4)C(C)=C1C3(C)C)[C@]1(OC(C)=O)CO[C@@H]1C[C@@H]2O [PACLITAXEL] | 4.2 | – | – | – | – | 1240 | – | 0.7 | – | – | 3.9 | 81.4 | – | 32.8 | – | 4.2 | – | – | 0.4 | – | Activity (A549 [30]): Active
7 | CCC(=O)O[C@H]1C(=O)[C@@]2(C)[C@H]([C@H](OC(=O)c3cccc(OC)c3)[C@]3(O)C[C@H](OC(=O)[C@H](O)[C@H](C=C(C)C)NC(=O)OC(C)(C)C)C(C)=C1C3(C)C)[C@]1(OC(C)=O)CO[C@@H]1C[C@@H]2O | 0.6 | – | – | – | – | 10.5 | – | 5.7 | 4.8 | – | 3.3 | 2.9 | – | 4.9 | – | 4 | – | Active | 3.4 | 0.33 | Activity (A2780 [20]): Active; Activity (A2780 [21]): Active; Activity [22]: Active; Activity [23]: Active; Activity (A549 [24]): Active; Activity (A549 [25]): Active; Kb (microtubule (Bos taurus) [31]): 731 ×10⁷ /M; Kb (microtubule (Bos taurus) [32]): 545 ×10⁷ /M; Kb (microtubule (Bos taurus) [33]): 478 ×10⁷ /M; Kb (microtubule (Bos taurus) [34]): 318 ×10⁷ /M
